Results on one molecule are retold here after ChEMBL document CHEMBL6121049, “Discovery of Orally Available Prodrugs of Itaconate and Derivatives” (J Med Chem, 2025).

The nature of data set [1]: Metabolic stability in mouse skin homogenate assessed as compound remaining at 10 uM measured after 1 hrs by LC-MS analysis. Type of data set: ADME, tissue-based, Skin of body. Particulars: tissue homogenate.
Data set [2] can be described thus: Permeability of the compound at pH 7.4 incubated for 4 hrs by PAMPA-GIT assay. Type of data set: ADME. The following applies: pH 7.4, 4 h. An outline of the steps:
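PAMPA-GIT sandwich: acceptor filter coated with GIT-0 lipid; donor holds 10 μM compound in pH 7.4 buffer with 0.2% DMSO, acceptor pH 7.4 sink buffer; 4 h at room temperature; both compartments sampled by LC-MS/MS; effective permeability Pe calculated with membrane retention correction.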

Data set [3] in a line: Prodrug conversion in po dosed C57BL6 mouse skin assessed as 4-methyl itaconic concentration measured after 24 hrs. The format is ADME, organism-based, Skin of body. The following applies: in vivo.
Data set [4] in a line: Cytotoxicity against NHEK cells assessed as cell viability at 100 uM measured after 8 hrs by CellTiter-Glo assay relative to control. The following applies: human. Type of data set: toxicity, cell-based. An outline of the steps:
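Primary normal human epidermal keratinocytes, expanded and seeded, exposed to 1, 10, 30 or 100 μM for 8 h; viability by CellTiter-Glo luminescence as % viable.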

Data set [5] in a line: Chemical stability in pH 4.5 assessed as compound remaining at 10 uM measured after 1 hrs by LC-MS/MS analysis. Particulars: buffer, pH 4.5, 1 h. The format is physicochemical. Summed up:
(§1)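 Compounds incubated in buffers at pH 1.2, 4.5 or 7.4 at 37 °C for 1 h; prodrug disappearance followed by LC–MS/MS as % remaining.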

A short description of data set [6]: Prodrug conversion in C57BL6 mouse skin assessed as 4-methyl itaconate Tmax at 100 mg/kg, po measured after 24 hrs by LC-MS/MS analysis. Type of data set: ADME, organism-based, Skin of body. The following applies: in vivo. An outline of the steps: (§2)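 C57BL6 mice, 25–30 g, 8.5 weeks old, given 100 mg/kg (IA or 4-MI equivalent) orally in 10% DMSO/80% PEG/10% HBS, freshly prepared; killed at 0.25–24 h, n = 3 per time point; acidified plasma and stabilized skin homogenates, methanol precipitation with internal standards, LC-MS/MS (orbitrap); PK parameters as mean ± SEM.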

Data set [7] in a line: Immunomodulatory activity in NHEK cells assessed as inhibition of IFN-gamma induced CXCL11 expression at 30 to 100 uM by TaqMan RTPCR analysis relative to control. Particulars: dose 30-100 µM. The format is functional, Homo sapiens. An outline of the steps: (§3)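 Primary human keratinocytes seeded, held overnight at 37 °C, 5% CO2, then stimulated with Poly(I:C) 50 μg/mL plus IFNγ 5 ng/mL, with or without prodrug at 1, 10, 30 or 100 μM; gene induction measured at 8 h.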

Data set [8] in a line: Prodrug conversion in C57BL6 mouse plasma assessed as 4-methyl itaconic AUC (0 to t) at 100 mg/kg, po measured after 24 hrs by LC-MS/MS analysis. The following applies: in vivo. The format is ADME, organism-based.
Data set [9] is described as follows: Chemical stability in pH 1.2 assessed as compound remaining at 10 uM measured after 1 hrs by LC-MS/MS analysis. The following applies: buffer, pH 1.2, 1 h. Type of data set: physicochemical. An outline of the steps: as §1
The nature of data set [10]: Prodrug conversion in C57BL6 mouse plasma assessed as 4-methyl itaconic half life at 100 mg/kg, po measured after 24 hrs by LC-MS/MS analysis. Type of data set: ADME, organism-based. The following applies: in vivo. An outline of the steps:
as §2

A short description of data set [11]: Immunomodulatory activity in NHEK cells assessed as inhibition of IL-6 mRNA expression at 100 uM preincubated for 2 days and measured after 24 hrs by TaqMan RTPCR analysis. Type of data set: functional. Particulars: Homo sapiens, 48 h, time 2 day.
Data set [12] in a line: Toxicity in C57BL6 mouse assessed as body weight loss at 30 to 100 mg/kg, ip administrated daily and measured after 7 days. The format is organism-based. The following applies: in vivo, 168 h, dose 30-100 mg/kg, time 7 day.
The nature of data set [13]: Immunomodulatory activity in NHEK cells assessed as inhibition of Poly(I:C)/IFN-gamma induced IL-1 beta expression at >= 10 uM by TaqMan RTPCR analysis relative to control. The format is functional, Homo sapiens. More on the design: scale not given: the % may be the effect or the level left. An outline of the steps:
as §3

Data set [14] in a line: Prodrug conversion in C57BL6 mouse plasma assessed as 4-methyl itaconate Tmax at 100 mg/kg, po measured after 24 hrs by LC-MS/MS analysis. The following applies: in vivo. Type of data set: ADME, organism-based. Summed up:
as §2

Data set [15] is described as follows: Metabolic stability in human plasma assessed as compound remaining at 10 uM measured after 1 hrs by LC-MS analysis. The format is ADME, cell-free. An outline of the steps:
(§4)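 Prodrugs (10 μM) spiked into mouse or human plasma, shaken at 37 °C; samples at 0 and 60 min quenched in cold acetonitrile with losartan internal standard, centrifuged, diluted, run by LC-HRMS; % remaining from analyte/IS peak-area ratio.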

The nature of data set [16]: Metabolic stability in mouse plasma assessed as compound remaining at 10 uM measured after 1 hrs by LC-MS analysis. The format is ADME, cell-free. Summed up:
as §4

Data set [17] can be described thus: Metabolic stability in human skin homogenate assessed as compound remaining at 10 uM measured after 1 hrs by LC-MS analysis. Type of data set: ADME, tissue-based, Skin of body. Particulars: tissue homogenate.
Data set [18] is described as follows: Prodrug conversion in C57BL6 mouse skin assessed as 4-methyl itaconic half life at 100 mg/kg, po measured after 24 hrs by LC-MS/MS analysis. Type of data set: ADME, organism-based, Skin of body. The following applies: in vivo. An outline of the steps:
as §2

Data set [19] can be described thus: Toxicity in C57BL6 mouse assessed as hematological changes at 30 to 100 mg/kg, ip measured after 7 days. Type of data set: organism-based. The following applies: in vivo, 168 h, dose 30-100 mg/kg, time 7 day.
Data set [20] in a line: Chemical stability in pH 7.4 assessed as compound remaining at 10 uM measured after 1 hrs by LC-MS/MS analysis. The format is physicochemical. The following applies: buffer, pH 7.4, 1 h. Summed up: as §1
Data set [21] can be described thus: Prodrug conversion in C57BL6 mouse plasma assessed as 4-methyl itaconate Cmax at 100 mg/kg, po measured after 24 hrs by LC-MS/MS analysis. Type of data set: ADME, organism-based. The following applies: in vivo. Summed up:
as §2

Data set [22] is described as follows: Prodrug conversion in C57BL6 mouse skin assessed as 4-methyl itaconic AUC (0 to t) at 100 mg/kg, po measured after 24 hrs by LC-MS/MS analysis. Type of data set: ADME, organism-based, Skin of body. The following applies: in vivo.
Data set [23] is described as follows: Prodrug conversion in C57BL6 mouse skin assessed as 4-methyl itaconate Cmax at 100 mg/kg, po measured after 24 hrs by LC-MS/MS analysis. The format is ADME, organism-based, Skin of body. Particulars: in vivo. An outline of the steps:
as §2

The Tmax is the time from dosing to the highest level. The inhibition is the percentage by which the read-out fell short of the control. Take `C=C(CC(=O)OC)C(=O)OCOC(=O)OC(C)C`: the Stability in data set [1] was 0%; in [5], 103%; in [9], 108%; in data set [15], 0%; in data set [16], 0%; in data set [17] it was 1.6%. In data set [20], the Stability was 102%. Besides, the permeability in data set [2] is listed as 35.3 10^-6 cm/s. In data set [3], the Drug metabolism is above 100 µM. Further, the Activity in data set [4] was above 80%; in [12], “Non-toxic”; in data set [13], above 50%; in data set [19] it was “Non-toxic”. In addition, the results for the time to peak (Tmax) in [6] and in data set [14] were 60 min and 30 min, respectively. For the same molecule, the “inhibition (INH)” value in [7] is above 50%. The AUCt in [8] came to 415 µM·h; in data set [22], 234 nmol·h/g. In addition, the t1/2 was determined as 52.2 min in [10] and 58.2 min in data set [18]. For the same molecule, the inhibition at 100 µM in [11] was above 90%. For the same molecule, the Cmax was determined as 349 µM in data set [21] and 192 nmol/g in data set [23].
